# Values joined by “and” are separate entries in the source; they are usually repeats but may differ in a detail not shown here. Equal values may be shown once.
# Legend:
# [1] = system: Fibroblast; assay: Multiplex assay against human fibroblast; assay type: toxicity, cell-based; conditions: number of replicates 2
# Method in brief: (§1)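 Phenotypes for tubulin, mitochondrial mass and membrane permeability are expressed as per cents of healthy-nucleus cells. Cells were stained live at seeding with Hoechst33342, BioTracker Green Microtubule Cytoskeleton Dye, MitoTracker Red and Annexin V Alexa Fluor 680, then imaged after compound addition on a CQ1 microscope at 37°C and 5% CO2. Machine-learning gating in CellPathfinder separated Hoechst high-intensity objects from normal cells, divided normal cells by nuclear state (healthy, pyknosed, fragmented) and divided pyknosed cells into mitotic or apoptotic.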
# [2] = system: HEK-293T; assay: Multiplex assay against HEK293T; assay type: toxicity, cell-based; conditions: human, number of replicates 2; method in brief: as §1
# [3] = 12 h, 1 µM, compound concentration 1 uM
# [4] = 12 h, 10 µM, compound concentration 10 uM
# [5] = 24 h, 1 µM, compound concentration 1 uM
# [6] = 24 h, 10 µM, compound concentration 10 uM
# [7] = 48 h, 1 µM, compound concentration 1 uM
# [8] = 48 h, 10 µM, compound concentration 10 uM
smiles,measurement,setting,value
Cc1cc(-c2cnc(N)c3c(-c4ccc5scnc5c4)csc23)n(C)n1,Population Apoptotic (%),[1]; [3],48% and 40%
same,Population Fragmented Nuclei (%),[1]; [3],9% and 10%
same,Population Healthy Nuclei (%),[1]; [3],77% and 62%
same,Population Hoechst High Intensity Objects (%),[1]; [3],0%
same,Population Membrane Permeable-Phenotype (%),[1]; [3],4% and 10%
same,Population Mitochondria Different-Phenotype (%),[1]; [3],0% and 2%
same,Population Mitotic Cells (%),[1]; [3],51% and 60%
same,Population Normal (%),[1]; [3],100%
same,Population Pyknosed Nuclei (%),[1]; [3],12% and 26%
same,Population Tubulin-Different-Phenotype (%),[1]; [3],14% and 15%
same,Total Cell Count,[1]; [3],224 and 187
same,Population Apoptotic (%),[1]; [4],66% and 51%
same,Population Fragmented Nuclei (%),[1]; [4],23%
same,Population Healthy Nuclei (%),[1]; [4],61% and 62%
same,Population Hoechst High Intensity Objects (%),[1]; [4],0%
same,Population Membrane Permeable-Phenotype (%),[1]; [4],12% and 20%
same,Population Mitochondria Different-Phenotype (%),[1]; [4],2% and 0%
same,Population Mitotic Cells (%),[1]; [4],33% and 48%
same,Population Normal (%),[1]; [4],99% and 100%
same,Population Pyknosed Nuclei (%),[1]; [4],15% and 14%
same,Population Tubulin-Different-Phenotype (%),[1]; [4],76% and 56%
same,Total Cell Count,[1]; [4],240 and 224
same,Population Apoptotic (%),[1]; [5],50% and 60%
same,Population Fragmented Nuclei (%),[1]; [5],13% and 10%
same,Population Healthy Nuclei (%),[1]; [5],75% and 64%
same,Population Hoechst High Intensity Objects (%),[1]; [5],0%
same,Population Membrane Permeable-Phenotype (%),[1]; [5],1% and 6%
same,Population Mitochondria Different-Phenotype (%),[1]; [5],0% and 3%
same,Population Mitotic Cells (%),[1]; [5],50% and 39%
same,Population Normal (%),[1]; [5],100%
same,Population Pyknosed Nuclei (%),[1]; [5],11% and 25%
same,Population Tubulin-Different-Phenotype (%),[1]; [5],10% and 13%
same,Total Cell Count,[1]; [5],253 and 187
same,Population Apoptotic (%),[1]; [6],68% and 59%
same,Population Fragmented Nuclei (%),[1]; [6],27%
same,Population Healthy Nuclei (%),[1]; [6],62% and 60%
same,Population Hoechst High Intensity Objects (%),[1]; [6],0%
same,Population Membrane Permeable-Phenotype (%),[1]; [6],10% and 15%
same,Population Mitochondria Different-Phenotype (%),[1]; [6],1%
same,Population Mitotic Cells (%),[1]; [6],32% and 40%
same,Population Normal (%),[1]; [6],100%
same,Population Pyknosed Nuclei (%),[1]; [6],9% and 12%
same,Population Tubulin-Different-Phenotype (%),[1]; [6],74% and 46%
same,Total Cell Count,[1]; [6],254 and 259
same,Population Apoptotic (%),[1]; [7],71% and 61%
same,Population Fragmented Nuclei (%),[1]; [7],10% and 14%
same,Population Healthy Nuclei (%),[1]; [7],83% and 67%
same,Population Hoechst High Intensity Objects (%),[1]; [7],0%
same,Population Membrane Permeable-Phenotype (%),[1]; [7],4% and 9%
same,Population Mitochondria Different-Phenotype (%),[1]; [7],1% and 3%
same,Population Mitotic Cells (%),[1]; [7],28% and 38%
same,Population Normal (%),[1]; [7],100%
same,Population Pyknosed Nuclei (%),[1]; [7],6% and 17%
same,Population Tubulin-Different-Phenotype (%),[1]; [7],8% and 13%
same,Total Cell Count,[1]; [7],221 and 189
same,Population Apoptotic (%),[1]; [8],66% and 72%
same,Population Fragmented Nuclei (%),[1]; [8],31% and 29%
same,Population Healthy Nuclei (%),[1]; [8],59% and 61%
same,Population Hoechst High Intensity Objects (%),[1]; [8],0%
same,Population Membrane Permeable-Phenotype (%),[1]; [8],6% and 9%
same,Population Mitochondria Different-Phenotype (%),[1]; [8],1%
same,Population Mitotic Cells (%),[1]; [8],33% and 27%
same,Population Normal (%),[1]; [8],100%
same,Population Pyknosed Nuclei (%),[1]; [8],9% and 8%
same,Population Tubulin-Different-Phenotype (%),[1]; [8],71% and 54%
same,Total Cell Count,[1]; [8],257 and 251
same,Population Apoptotic (%),[2]; [3],53% and 52%
same,Population Fragmented Nuclei (%),[2]; [3],5% and 2%
same,Population Healthy Nuclei (%),[2]; [3],81% and 85%
same,Population Hoechst High Intensity Objects (%),[2]; [3],7% and 6%
same,Population Membrane Permeable-Phenotype (%),[2]; [3],3% and 1%
same,Population Mitochondria Different-Phenotype (%),[2]; [3],21% and 11%
same,Population Mitotic Cells (%),[2]; [3],46% and 47%
same,Population Normal (%),[2]; [3],92% and 93%
same,Population Pyknosed Nuclei (%),[2]; [3],13% and 11%
same,Population Tubulin-Different-Phenotype (%),[2]; [3],61% and 56%
same,Total Cell Count,[2]; [3],648 and 641
same,Population Apoptotic (%),[2]; [4],45% and 68%
same,Population Fragmented Nuclei (%),[2]; [4],4% and 3%
same,Population Healthy Nuclei (%),[2]; [4],77% and 84%
same,Population Hoechst High Intensity Objects (%),[2]; [4],17% and 13%
same,Population Membrane Permeable-Phenotype (%),[2]; [4],4% and 2%
same,Population Mitochondria Different-Phenotype (%),[2]; [4],59% and 57%
same,Population Mitotic Cells (%),[2]; [4],54% and 31%
same,Population Normal (%),[2]; [4],82% and 86%
same,Population Pyknosed Nuclei (%),[2]; [4],17% and 12%
same,Population Tubulin-Different-Phenotype (%),[2]; [4],92% and 91%
same,Total Cell Count,[2]; [4],429 and 378
same,Population Apoptotic (%),[2]; [5],49% and 53%
same,Population Fragmented Nuclei (%),[2]; [5],7% and 6%
same,Population Healthy Nuclei (%),[2]; [5],85% and 86%
same,Population Hoechst High Intensity Objects (%),[2]; [5],8% and 9%
same,Population Membrane Permeable-Phenotype (%),[2]; [5],3% and 1%
same,Population Mitochondria Different-Phenotype (%),[2]; [5],10% and 4%
same,Population Mitotic Cells (%),[2]; [5],50% and 46%
